Experimental findings from paper PMC3575599 (Cell reports, 2013) are described below.

The test system of one experiment is mefs. The experiment is described as follows: Proliferation of mefs with dox-inducible Chd5 or PHD-mutants. As to conditions: for effect on mef proliferation: dox-induced (0.2 μg/ml dox) vs untreated. Format: cell-based, mouse. In outline: (§1)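 Mouse Chd5 (wild-type or PHD point mutants) is introduced by retrovirus in a dox-inducible vector, with SK-N-AS cells stably expressing rtTA. Mefs are seeded at 5 × 10^4 cells per 6 cm dish and SK-N-AS at 2.5 × 10^4 cells. Cells grow in DMEM with 100 μg/ml hygromycin B and 0.5 μg/ml puromycin, ±0.2 μg/ml dox. Cells are counted over days in triplicate (Coulter counter or crystal violet); mean ± S.D., two-tailed t-test.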

Experiment [1] deals with Chd5 target gene expression. The experiment is described as follows: qRT-PCR of Chd5 target genes in mefs. As to conditions: qRT-PCR normalized with actin, with (+) vs without (−) dox. It counts as cell-based, mouse. Background: In qPCR the cycle at which signal appears reflects the starting amount.
A further experiment concerns H3K4me0 peptide. Nature of the experiment: Peptide pull-down with recombinant wild-type and mutant PHDs or individual PHDs. It counts as binding. As to conditions: biotinylated histone peptides; recombinant PHDs of Chd5.
Another experiment deals with H3 peptide. It counts as binding. As to conditions: nuclear extracts from mefs; anti-Flag immunoblot. (Immunoblotting shows a protein as a band on a membrane.)
The subject of experiment [2] is SK-N-AS cells. Nature of the experiment: Proliferation of SK-N-AS cells with dox-inducible Chd5 or PHD-mutants. It counts as cell-based, human. As to conditions: for reduction of SK-N-AS proliferation: dox-induced; for effect on SK-N-AS proliferation: dox-induced (0.2 μg/ml dox) vs untreated. The essentials:
as §1

For experiment [3], the system named is SK-N-AS cells. Nature of the experiment: Differentiation of SK-N-AS cells. Format: cell-based, human. As to conditions: for cell morphology / differentiation: SK-N-AS, dox-inducible expression; for MAP2 expression: immunofluorescence, neuronal marker MAP2.
Another experiment concerns unmodified H3. Format: binding. As to conditions: purified Chd5-PHDs or nuclear lysates expressing Flag-tagged Chd5; unmodified H3 peptides.
Experiment [4] deals with SK-N-AS cells. Nature of the experiment: Tumor growth of SK-N-AS cells injected subcutaneously into athymic nude mice. As to conditions: SK-N-AS cells s.c., dox-diet. Format: in vivo, human. The essentials: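 SK-N-AS cells carry rtTA plus dox-inducible vector, wild-type or PHD-mutant Chd5. 1.6 × 10^6 cells mixed with Matrigel are injected s.c. into irradiated athymic nude mice. One cohort gets normal diet; the other gets dox diet from two days before injection onward. A blinded observer measures tumours. Read-outs are fold increase in tumour volume over 17 days (mean ± S.E.M.) and percentage change, dox-treated versus untreated.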

For experiment [5], the system named is recombinant tandem PHDs of Chd5. Nature of the experiment: Biotinylated histone peptide pull-down with recombinant Chd5 PHDs. Format: binding, mouse. As to conditions: biotinylated histone peptides; in vitro pull-down.
The test system of a further experiment is chromatin. The experiment is described as follows: Chromatin fractions from cells expressing Flag-tagged Chd5. Format: cell-based.

Entries after “also recorded” stand apart in the source; their conditions may differ.

Take `C[C@H]1c2cccc(O)c2C(=O)C2=C(O)[C@]3(O)C(=O)C(C(N)=O)=C(O)[C@@H](N(C)C)[C@@H]3[C@@H](O)[C@@H]21` [doxycycline, reference compound]: the “effect on mef proliferation” value in the experiment with mefs was “no significant effect”.

Consider “C432W: Chd5 mutant compromised for H3 binding”, for which the “effect on mef proliferation” value in the experiment with mefs is on record as “defective in their ability to inhibit proliferation”. Besides, the “effect on Chd5 target gene expression in mefs” value (“effect … in mefs” for short) in experiment [1] is listed as “not able to inhibit expression of Chd5-bound loci”.

With “D346A/D434A: Chd5 double mutant, PHD1-D346A and PHD2-D434A”, in the experiment on mefs, the “effect on mef proliferation” value was “fail to do so”. Also, the “effect … in mefs” value in [1] is recorded as “fail to do so”.

For “D346A: Chd5-PHD1 single amino acid mutant; H3-binding-competent”, the “binding to H3K4me0 peptide (pull-down)” value with H3K4me0 peptide is “binds the H3K4me0 peptide”. The “pull-down by H3 peptide of Flag-tagged Chd5” value in the experiment with H3 peptide is given as “are pulled down by H3 peptide”. Besides, the “effect on mef proliferation” value with mefs was “inhibited proliferation to an extent comparable to that of wild-type Chd5; also recorded: inhibit proliferation”; with mefs (listed as Chd5-PHD1-D346A), “inhibits cellular proliferation”. In addition, the “effect … in mefs” value in [1] is listed as “repress target gene expression; also recorded: inhibit expression of several Chd5-bound genes”. The “reduction of SK-N-AS proliferation” value in the experiment on SK-N-AS cells [2] was “about 17%”. Also, the “effect on SK-N-AS proliferation” value is given as “inhibited proliferation” with SK-N-AS cells [2] and “inhibits cellular proliferation” with SK-N-AS cells [2] (listed as Chd5-PHD1-D346A). For the same compound, the “cell morphology / differentiation” value is on record as “intermediate differentiation phenotype” in the experiment on SK-N-AS cells [3] and “partially-differentiated morphology” in the experiment on SK-N-AS cells [3] (listed as Chd5-D346A). In addition, the “relative efficiency of H3 binding” value in the experiment on unmodified H3 is “bind H3 more efficiently than PHD1-D361A, PHD2-D434A, and PHD2-D415A”.

In the case of “D361A: Chd5-PHD1 single amino acid mutant compromised for H3 binding”, in the experiment with H3K4me0 peptide, the “binding to H3K4me0 peptide (pull-down)” value was “compromised binding”. Moreover, the “effect on mef proliferation” value is reported as “defective in their ability to inhibit proliferation” in the experiment on mefs and “fail to do so” with mefs (listed as Chd5-PHD1-D361A). The “effect … in mefs” value in experiment [1] is recorded as “fail to do so; also recorded: not able to inhibit expression of Chd5-bound loci”. In the experiment with SK-N-AS cells [2], the “effect on SK-N-AS proliferation” value is reported as “no such effects are observed”. Also, the “cell morphology / differentiation” value in the experiment with SK-N-AS cells [3] is reported as “classic stem-like neuroblastoma morphology with proliferative foci”. Moreover, the MAP2 expression result in the experiment on SK-N-AS cells [3] is “lower expression”. For the same compound, in the experiment with SK-N-AS cells [4], the “effect on tumor growth” value is given as “failed to reduce tumor growth”.

Consider “D415A: Chd5 mutant compromised for H3 binding”, for which, in the experiment on mefs, the “effect on mef proliferation” value is “defective in their ability to inhibit proliferation”.

On to “D434A: Chd5-PHD2 single amino acid mutant compromised for H3 binding”, for which, in the experiment on H3K4me0 peptide, the “binding to H3K4me0 peptide (pull-down)” value is “compromised binding”. The “effect on mef proliferation” value in the experiment with mefs is reported as “defective in their ability to inhibit proliferation”; in the experiment with mefs (listed as Chd5-PHD2-D434A), “fail to do so”. Further, the “effect … in mefs” value in [1] is on record as “fail to do so; also recorded: not able to inhibit expression of Chd5-bound loci”. Moreover, the “cell morphology / differentiation” value in the experiment on SK-N-AS cells [3] is on record as “classic stem-like neuroblastoma morphology with proliferative foci”. Also, the MAP2 expression result in the experiment with SK-N-AS cells [3] is given as “lower expression”. Further, the “effect on tumor growth” value with SK-N-AS cells [4] is on record as “failed to reduce tumor growth”.

As for “G355A: Chd5 mutant compromised for H3 binding”, in the experiment on mefs, the “effect on mef proliferation” value was “defective in their ability to inhibit proliferation”. For the same compound, the “effect … in mefs” value in experiment [1] was “not able to inhibit expression of Chd5-bound loci”.

Consider “PHD1: individual PHD of Chd5, PHD1 (345–403) (QDYCEVCQQGGEIILCDTCPRAYHLVCLDPELEKAPEGKWSCPHCEKEGIQWEPKDDDE; PHD1; UniProt A2A8L1 345-403, looked up, fragment)”, for which the “binding to H3K4me0 peptide (pull-down)” value in the experiment with H3K4me0 peptide is on record as “same binding preference for H3K4me0”.

As to “PHD2: individual PHD of Chd5, PHD2 (408–465) (GGCEEEEDDHMEFCRVCKDGGELLCCDACPSSYHLHCLNPPLPEIPNGEWLCPRCTCP; PHD2; UniProt A2A8L1 408-465, looked up, fragment)”, in the experiment on H3K4me0 peptide, the “binding to H3K4me0 peptide (pull-down)” value was “same binding preference for H3K4me0; also recorded: highest affinity”.

“W384A: H3-binding-competent Chd5-PHD mutant”: the “effect on mef proliferation” value in the experiment on mefs is recorded as “inhibited proliferation to an extent comparable to that of wild-type Chd5; also recorded: inhibit proliferation”. Also, in [1], the “effect … in mefs” value was “inhibit expression of several Chd5-bound genes”.

For “unmodified H3 (1–21) peptide: biotinylated histone H3 (1–21) peptide”, the “binding to recombinant tandem PHDs of Chd5 (pull-down)” value in experiment [5] is recorded as “bind”.

For the compound “wild-type Chd5: full-length mouse Chd5 (chromodomain helicase DNA-binding protein 5)”, in the experiment with H3 peptide, the “pull-down by H3 peptide of Flag-tagged Chd5” value is reported as “are pulled down by H3 peptide”. In addition, the “effect on mef proliferation” value with mefs is “inhibited proliferation; also recorded: inhibits cellular proliferation”. Also, the “inhibition of proliferation in mefs” value in the experiment on mefs (dox-induced, see Figure 3A) is recorded as 54%. The “effect … in mefs” value in experiment [1] is “repress target gene expression”. The “effect … in mefs” value in [1] (listed as Chd5) is “inhibits expression of the oncogenic PcG protein Bmi1”. Further, in the experiment on SK-N-AS cells [2], the “reduction of SK-N-AS proliferation” value was “about 17%” and the “effect on SK-N-AS proliferation” value is “inhibited proliferation; also recorded: inhibits cellular proliferation”. For the same compound, in the experiment with SK-N-AS cells [3], the “cell morphology / differentiation” value was “flat epithelial-like morphology; also recorded: differentiated cellular morphology” and the MAP2 expression result was “increased expression; also recorded: increase in MAP2 expression”. Further, the “effect on tumor growth” value with SK-N-AS cells [4] is reported as “reduces tumorigenesis in vivo much more efficiently”. In the experiment on chromatin, the association with chromatin result was “associated with chromatin”.
